Laboratory results: ChEMBL document CHEMBL3797154, “Design and Synthesis of 1-((1,5-Bis(4-chlorophenyl)-2-methyl-1H-pyrrol-3-yl)methyl)-4-methylpiperazine (BM212) and N-Adamantan-2-yl-N'-((E)-3,7-dimethylocta-2,6-dienyl)ethane-1,2-diamine (SQ109) Pyrrole Hybrid Derivatives: Discovery of Potent Antitubercular Agents Effective against …” (J Med Chem, 2016)
≈ marks a conversion by molar mass, not a printed value. Calls of active or inactive are those of the source. The calls are words filed in the database; no cut-off is given here.

Assays:
Mycolicibacterium aurum [1] = test: Inhibition of multidrug resistance efflux pump in Mycobacterium aurum ATCC 23366 assessed as inhibition of ethidium bromide efflux by measuring relative fluorescence units for ethidium bromide accumulation at 1/4 times MIC incubated for 60 mins by fluorimetric assay
Method in brief: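 Whole-cell efflux assay: early-log cells (OD600 ~0.8) adjusted to OD600 0.4, washed into PBS; 4-6x10^7 bacteria/mL with 0.4% glucose, 0.5 mg/L ethidium bromide substrate and compound at 1/4x MIC. Fluorescence ex 544/em 590 nm at 37 °C every minute for 60 min; accumulation scored 0-4 by relative fluorescence bands. Verapamil positive, PBS negative control.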

[2] = tested on: Mycolicibacterium smegmatis; test: Antimycobacterial activity against Mycobacterium smegmatis str. MC2 155 ATCC 700084 assessed as inhibition of mycobacterial growth incubated for 24 hrs by MABA method; type: functional; conditions: MC2 155 ATCC 700084, 24 h
Mycolicibacterium aurum [3] = test: Antimycobacterial activity against Mycobacterium aurum ATCC 23366 assessed as inhibition of mycobacterial growth incubated for 4 days; type: functional
Method in brief: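 HT-SPOTi agar dilution: two-fold serial dilutions of compound were mixed into Middlebrook 7H10 agar with 0.05% glycerol and 10% OADC, giving a final range of 500–0.5 µg/mL. Each well was spotted with 2x10^3 CFU of early-to-mid-log culture. Plates were incubated at 35 or 37 °C until spots appeared in control wells. Controls were DMSO-only and isoniazid. The MIC was read, in triplicate.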

[4] = tested on: Mycobacterium tuberculosis; test: Antimycobacterial activity against Mycobacterium tuberculosis mc'2-7000x assessed as inhibition of mycobacterial growth; type: functional
[5] = tested on: Mycobacterium tuberculosis; test: Antimycobacterial activity against Mycobacterium tuberculosis H37Rv ATTC 27294 assessed as inhibition of mycobacterial growth incubated for 7 days; type: functional; conditions: H37Rv ATTC 27294, 168 h
Method in brief: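 MIC by HT-SPOTi on Middlebrook 7H10 agar with 0.05% (v/v) glycerol and 10% (v/v) OADC in 96-well format. Compounds dissolved at 50 mg/mL (stock), two-fold serial dilutions, final 500-0.5 µg/mL. Each well spotted with 2 µL early-to-midlog culture (2x10^3 CFU), incubated at 37 °C until distinct spots in control wells. DMSO-only and isoniazid controls; triplicate.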

[6] = Cytotoxic activity against human THP1 cells assessed as reduction in cell viability incubated for 48 hrs by […] based assay; parameters: species or system THP-1; conditions: THP1 cells
Method in brief: (§1)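 RAW264.7 or THP-1 cells were grown in RPMI-1640 with 10% FBS and seeded at 10^5 cells/mL. Compound was two-fold serially diluted from a 50 mg/mL stock, with a solvent-control row. Plates were held 48 h at 37 °C in 5% CO2. Wells were washed twice with PBS, with centrifugation between washes for THP-1, then given fresh RPMI plus 0.01% […]. After overnight incubation, fluorescence was read at 560/590 nm and GIC50 derived.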

[7] = Cytotoxic activity against mouse RAW264.7 cells assessed as reduction in cell viability incubated for 48 hrs by […] based assay; method in brief: as §1
[8] = Selectivity index, ratio of GIC50 for cytotoxicity against mouse RAW264.7 cells to MIC for Mycobacterium tuberculosis H37Rv ATTC 27294; type: toxicity, cell-based; conditions: read-out: Selectivity Index
Method in brief: (§2)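 SI = GIC50 / H37Rv MIC (agar spot assay). GIC50 from cells in RPMI-1640 + 10% FBS, 37 °C, 5% CO2; 10^5 cells/mL added to two-fold compound dilutions from 50 mg/mL stock, solvent control row. 48 h exposure, washes (THP-1 centrifuged), fresh medium plus 0.01% […], overnight; fluorescence ex 560/em 590 nm.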

[9] = Selectivity index, ratio of GIC50 for cytotoxicity against human THP1 cells to MIC for Mycobacterium tuberculosis H37Rv ATTC 27294; type: toxicity, cell-based, THP-1; conditions: read-out: Selectivity Index; method in brief: as §2

SMILES	Activity (Mycolicibacterium aurum [1])	MIC [2]	MIC (Mycolicibacterium aurum [3])	MIC [4]	MIC [5]	GI50 at 48 h [6]	GI50 at 48 h [7]	selectivity ratio [8]	selectivity ratio [9]	MIC (Mycolicibacterium aurum [3]; ATCC 23366, 96 h)
Cc1c(CN2CCN(C3C4CC5CC(C4)CC3C5)CC2)cc(-c2ccc(Cl)cc2)n1-c1ccc(Cl)cc1 (centres undefined)	0 RFU	> 64 µg/mL	inactive	> 64 µg/mL	62 µg/mL (≈ 116 µM)	500 µg/mL (≈ 935 µM)	95 µg/mL (≈ 178 µM)	1.5	8.1	–
Cc1cc(CNCc2ccccc2)c(C)n1-c1ccc(Cl)cc1	2 RFU	4 µg/mL (≈ 12.3 µM)	–	0.5 µg/mL (≈ 1.54 µM)	0.5 µg/mL (≈ 1.54 µM)	7.2 µg/mL (≈ 22.2 µM)	5.5 µg/mL (≈ 16.9 µM)	11	14	1.9 µg/mL (≈ 5.85 µM)
Cc1c(CN2CCN(C)CC2)cc(-c2ccc(Cl)cc2)n1-c1ccc(Cl)cc1	2 RFU	25 µg/mL (≈ 60.3 µM)	–	8 µg/mL (≈ 19.3 µM)	1 µg/mL (≈ 2.41 µM)	3.23 µg/mL (≈ 7.8 µM)	19 µg/mL (≈ 45.9 µM)	19	3.23	16 µg/mL (≈ 38.6 µM)
Cc1cc(CNCc2ccc(Cl)cc2)c(C)n1-c1ccc(Cl)cc1	2 RFU	4 µg/mL (≈ 11.1 µM)	–	2 µg/mL (≈ 5.57 µM)	16 µg/mL (≈ 44.5 µM)	18 µg/mL (≈ 50.1 µM)	0.1 µg/mL (≈ 0.278 µM)	0.006	1.1	1.9 µg/mL (≈ 5.29 µM)
Cc1c(CN2CCN(C3CC4CCC3C4)CC2)cc(-c2ccc(Cl)cc2)n1-c1ccc(Cl)cc1 (mixture of isomers)	–	64 µg/mL	–	64 µg/mL	–	429 µg/mL	–	–	6.7	250 µg/mL
Cc1ccc(CNCc2cc(C)n(-c3ccc(Cl)cc3)c2C)cc1	2 RFU	8 µg/mL (≈ 23.6 µM)	–	2 µg/mL (≈ 5.9 µM)	1 µg/mL (≈ 2.95 µM)	6.1 µg/mL (≈ 18 µM)	0.1 µg/mL (≈ 0.295 µM)	0.1	6.1	1.9 µg/mL (≈ 5.61 µM)
Cc1cc(CN2CCN(C3C4CC5CC(C4)CC3C5)CC2)c(C)n1-c1ccccc1F (centres undefined)	1 RFU	13 µg/mL (≈ 30.8 µM)	–	1 µg/mL (≈ 2.37 µM)	3.9 µg/mL (≈ 9.25 µM)	26 µg/mL (≈ 61.7 µM)	11 µg/mL (≈ 26.1 µM)	2.8	6.7	250 µg/mL (≈ 593 µM)
Cc1c(CNCc2ccccc2)cc(-c2ccc(Cl)cc2)n1-c1ccc(Cl)cc1	1 RFU	8 µg/mL (≈ 19 µM)	–	16 µg/mL (≈ 38 µM)	–	99 µg/mL (≈ 235 µM)	–	–	6.1	1 µg/mL (≈ 2.37 µM)
Cc1c(CN2CCN(C34CC5CC(CC(C5)C3)C4)CC2)cc(-c2ccc(Cl)cc2)n1-c1ccc(Cl)cc1	3 RFU	3.3 µg/mL (≈ 6.17 µM)	–	0.5 µg/mL (≈ 0.935 µM)	7.8 µg/mL (≈ 14.6 µM)	35 µg/mL (≈ 65.5 µM)	23 µg/mL (≈ 43 µM)	2.9	4.5	62 µg/mL (≈ 116 µM)
Cc1cc(CN2CCN(C3C[C@@H]4CC[C@H]3C4)CC2)c(C)n1-c1ccc(Cl)cc1 (mixture of isomers)	1 RFU	27 µg/mL	–	2 µg/mL	1.9 µg/mL	16 µg/mL	5.6 µg/mL	2.9	8.4	16 µg/mL
Cc1cc(CN2CCN(C3C4CC5CC(C4)CC3C5)CC2)c(C)n1-c1ccc(C(C)C)cc1 (centres undefined)	3 RFU	21 µg/mL (≈ 47.1 µM)	–	3.3 µg/mL (≈ 7.4 µM)	16 µg/mL (≈ 35.9 µM)	72 µg/mL (≈ 162 µM)	92 µg/mL (≈ 206 µM)	5.7	4.5	500 µg/mL (≈ 1120 µM)
Cc1cc(CNCc2ccc(F)cc2)c(C)n1-c1ccc(Cl)cc1	1 RFU	2 µg/mL (≈ 5.83 µM)	–	0.7 µg/mL (≈ 2.04 µM)	> 125 µg/mL	8.4 µg/mL (≈ 24.5 µM)	26 µg/mL (≈ 75.8 µM)	–	–	1.9 µg/mL (≈ 5.54 µM)
Cc1cc(CNC2C3CC4CC(C3)CC2C4)c(C)n1-c1ccc(Cl)cc1 (centres undefined)	1 RFU	16 µg/mL (≈ 43.4 µM)	–	1 µg/mL (≈ 2.71 µM)	1.9 µg/mL (≈ 5.15 µM)	15 µg/mL (≈ 40.7 µM)	19 µg/mL (≈ 51.5 µM)	10	7.8	62 µg/mL (≈ 168 µM)
Cc1cccc(-n2c(C)cc(CN3CCN(C4C5CC6CC(C5)CC4C6)CC3)c2C)c1 (centres undefined)	2 RFU	64 µg/mL (≈ 153 µM)	–	32 µg/mL (≈ 76.6 µM)	16 µg/mL (≈ 38.3 µM)	37 µg/mL (≈ 88.6 µM)	22 µg/mL (≈ 52.7 µM)	1.4	2.3	500 µg/mL (≈ 1200 µM)
Cc1c(CN2CCN(c3ccccc3)CC2)c(CN2CCN(c3ccccc3)CC2)c(C)n1-c1ccc(Cl)cc1	2 RFU	> 64 µg/mL	–	> 64 µg/mL	31 µg/mL (≈ 55.9 µM)	113 µg/mL (≈ 204 µM)	500 µg/mL (≈ 902 µM)	16	3.6	250 µg/mL (≈ 451 µM)
Cc1cc(CN2CCN(C34CC5CC(CC(C5)C3)C4)CC2)c(C)n1-c1ccc(Cl)cc1	4 RFU	8 µg/mL (≈ 18.3 µM)	–	8 µg/mL (≈ 18.3 µM)	16 µg/mL (≈ 36.5 µM)	16 µg/mL (≈ 36.5 µM)	0.1 µg/mL (≈ 0.228 µM)	0.006	1	16 µg/mL (≈ 36.5 µM)
Cc1c(CNC2CCCCC2)cc(-c2ccc(Cl)cc2)n1-c1ccc(Cl)cc1	2 RFU	4 µg/mL (≈ 9.68 µM)	–	8 µg/mL (≈ 19.4 µM)	–	3.9 µg/mL (≈ 9.43 µM)	–	–	0.5	1 µg/mL (≈ 2.42 µM)
Cc1c(CN2CCN(c3ccccc3)CC2)cc(-c2ccc(Cl)cc2)n1-c1ccc(Cl)cc1	2 RFU	> 64 µg/mL	inactive	1 µg/mL (≈ 2.1 µM)	1.9 µg/mL (≈ 3.99 µM)	294 µg/mL (≈ 617 µM)	175 µg/mL (≈ 367 µM)	92	155	–
Cc1cc(CN2CCN(C3C4CC5CC(C4)CC3C5)CC2)c(C)n1-c1ccc(Cl)cc1 (centres undefined)	1 RFU	8 µg/mL (≈ 18.3 µM)	–	3.3 µg/mL (≈ 7.53 µM)	7.8 µg/mL (≈ 17.8 µM)	32 µg/mL (≈ 73 µM)	5.7 µg/mL (≈ 13 µM)	0.7	4.1	7.8 µg/mL (≈ 17.8 µM)
